Source: publication PMC3766433 (Journal of neurochemistry, 2013)

Tests used:
Assay type in all cases: binding
Munc13-1 C1 (WT) [1] = target: T1, Munc13-1 C1 (WT) (Rattus norvegicus, UniProt Q62768); assay: photolabeling, LC-MS/MS; conditions: covalent (photoaffinity), site Glu-582
Munc13-1 C1 (WT) [2] = target: T1, Munc13-1 C1 (WT); assay: intrinsic fluorescence quenching, logistic fit
Method in brief: (§1)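 GST-fused Munc13-1 C1 domain (wild type or Glu-582 mutant) was expressed in E. coli BL21 DE3 gold, affinity-purified and thrombin-cleaved. Protein was held at 1 μM in 50 mM Tris, 100 mM NaCl, pH 7.4. Alcohols were added neat or from a 0.25 M DMSO stock, at 1–250, 1–150 or 1–5 mM depending on the alcohol. After 15 min incubation, samples were excited at 280 nm. Emission at 348–350 nm was buffer-corrected and fitted to a logistic equation; runs were done in triplicate.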

Munc13-1 C1 (WT) [3] = target: Munc13-1 C1 (WT) (Rattus norvegicus, UniProt Q62768, E582H); assay: intrinsic fluorescence quenching, logistic fit
Method in brief: as §1

Munc13-1 C1 (WT) [4] = target: Munc13-1 C1 (WT) (Rattus norvegicus, UniProt Q62768, E582A); assay: intrinsic fluorescence quenching, logistic fit
Method in brief: as §1

Munc13-1 C1 (WT) [5] = target: Munc13-1 C1 (WT) (Rattus norvegicus, UniProt Q62768, E582L); assay: intrinsic fluorescence quenching, logistic fit
Method in brief: as §1

Row | EC50 (Munc13-1 C1 (WT) [2]) | EC50 (Munc13-1 C1 (WT) [3]) | EC50 (Munc13-1 C1 (WT) [4]) | EC50 (Munc13-1 C1 (WT) [5]) | SMILES | photolabeling, LC-MS/MS; fluorescence quenching (Munc13-1 C1 (WT) [1])
1 |  |  |  |  | CC1(CCO)N=N1 [3-azibutanol] | 3-azibutanol labeled the Munc13-1 C1 at the Glu-582 site
2 | 51.7 ± 2.8 mM |  |  |  | CCO [Ethanol] | 
3 | 25.8 ± 1.1 mM | 75.3 ± 1.9 mM | 59.9 ± 0.9 mM | 70.5 ± 1.8 mM | CCCCO [Butanol] | 
4 | 0.7 ± 0.03 mM | 1.1 ± 0.07 mM | 2.6 ± 0.2 mM | 3.3 ± 0.06 mM | CCCCCCCCO [Octanol] | 
